Results reported in ChEMBL document CHEMBL4715736, “Identification of anticancer agents based on the thieno[2,3-b]pyridine and 1H-pyrazole molecular scaffolds” (2016).

How the values were obtained:
Assay type in all cases: functional
HCT-15 [1] = assay: Growth inhibition of human HCT-15 cells assessed as cell growth at 0.01 uM incubated for 48 hrs by sulforhodamine B assay relative to control; details: read-out: Activity
A549 = assay: Growth inhibition of human A549/ATCC cells assessed as cell growth at 0.01 uM incubated for 48 hrs by sulforhodamine B assay relative to control; details: read-out: Activity
Summary of the method: (§1)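 NCI Developmental Therapeutics Program NCI60 panel. Compounds that were active in the 10 µM one-dose screen went on to dose–response testing. Growth at each concentration is expressed relative to untreated control (100%). GI50 (concentration giving 50% of maximal inhibition of proliferation) and TGI (concentration giving total growth inhibition) were derived from the curves.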

SF-539 [2] = assay: Growth inhibition of human SF-539 cells assessed as cell growth at 100 uM incubated for 48 hrs by sulforhodamine B assay relative to control; details: read-out: Activity
LOX IMVI = assay: Growth inhibition of human LOX IMVI cells incubated for 48 hrs by sulforhodamine B assay
Summary of the method: (§2)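 NCI60 panel at the NCI Developmental Therapeutics Program. Only compounds active in the 10 µM screen went to dose-response testing. GI50, the concentration giving 50% of maximal inhibition of proliferation, and TGI, the concentration giving total growth inhibition, were derived from the dose-response curves.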

MDA-MB-231 = assay: Growth inhibition of human MDA-MB-231 cells assessed as cell growth at 100 uM incubated for 48 hrs by sulforhodamine B assay relative to control; details: read-out: Activity
786-0 [3] = assay: Growth inhibition of human 786-0 cells assessed as cell growth at 0.01 uM incubated for 48 hrs by sulforhodamine B assay relative to control; details: read-out: Activity; summary of the method: as §1
786-0 [4] = assay: Growth inhibition of human 786-0 cells incubated for 48 hrs by sulforhodamine B assay; summary of the method: as §1
IGROV-1 [5] = assay: Growth inhibition of human IGROV-1 cells assessed as cell growth at 1 uM incubated for 48 hrs by sulforhodamine B assay relative to control; details: read-out: Activity
786-0 [6] = assay: Growth inhibition of human 786-0 cells assessed as cell growth at 0.1 uM incubated for 48 hrs by sulforhodamine B assay relative to control; details: read-out: Activity; summary of the method: as §1
M14 = assay: Growth inhibition of human M14 cells assessed as cell growth at 0.01 uM incubated for 48 hrs by sulforhodamine B assay relative to control; details: read-out: Activity
SNB-75 = assay: Growth inhibition of human SNB-75 cells assessed as cell growth at 1 uM incubated for 48 hrs by sulforhodamine B assay relative to control; details: read-out: Activity
NCI-H226 = assay: Growth inhibition of human NCI-H226 cells incubated for 48 hrs by sulforhodamine B assay; summary of the method: as §2
IGROV-1 [7] = assay: Growth inhibition of human IGROV-1 cells incubated for 48 hrs by sulforhodamine B assay; summary of the method: as §2
A498 = assay: Growth inhibition of human A498 cells assessed as cell growth at 0.01 uM incubated for 48 hrs by sulforhodamine B assay relative to control; details: read-out: Activity; summary of the method: as §1
OVCAR-3 = assay: Growth inhibition of human OVCAR-3 cells assessed as cell growth at 0.01 uM incubated for 48 hrs by sulforhodamine B assay relative to control; details: read-out: Activity
CCRF-CEM = assay: Growth inhibition of human CCRF-CEM cells incubated for 48 hrs by sulforhodamine B assay; summary of the method: as §1
HCT-116 = assay: Growth inhibition of human HCT-116 cells incubated for 48 hrs by sulforhodamine B assay; summary of the method: as §2
UACC-257 = assay: Growth inhibition of human UACC-257 cells assessed as cell growth at 100 uM incubated for 48 hrs by sulforhodamine B assay relative to control; details: read-out: Activity
SK-MEL-28 [8] = assay: Growth inhibition of human SK-MEL-28 cells assessed as cell growth at 1 uM incubated for 48 hrs by sulforhodamine B assay relative to control; details: read-out: Activity
OVCAR-8 = assay: Growth inhibition of human OVCAR-8 cells assessed as cell growth at 0.01 uM incubated for 48 hrs by sulforhodamine B assay relative to control; details: read-out: Activity
HCT-15 [9] = assay: Growth inhibition of human HCT-15 cells incubated for 48 hrs by sulforhodamine B assay; summary of the method: as §2
U-251 = assay: Growth inhibition of human U-251 cells incubated for 48 hrs by sulforhodamine B assay
Summary of the method: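 NCI DTP 60-line human tumour panel. Dose-response curves were run only for ligands active in the initial 10 µM screen. GI50 (concentration giving 50% of maximal inhibition of proliferation) and TGI (concentration giving total growth inhibition) were derived from these curves.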

SR = assay: Growth inhibition of human SR cells assessed as cell growth at 0.1 uM incubated for 48 hrs by sulforhodamine B assay relative to control; details: read-out: Activity
NCI-H460 = assay: Growth inhibition of human NCI-H460 cells assessed as cell growth at 100 uM incubated for 48 hrs by sulforhodamine B assay relative to control; details: read-out: Activity
SK-OV-3 = assay: Growth inhibition of human SK-OV-3 cells assessed as cell growth at 100 uM incubated for 48 hrs by sulforhodamine B assay relative to control; details: read-out: Activity
SF-539 [10] = assay: Growth inhibition of human SF-539 cells assessed as cell growth at 0.1 uM incubated for 48 hrs by sulforhodamine B assay relative to control; details: read-out: Activity
T47D = assay: Growth inhibition of human T47D cells assessed as cell growth at 1 uM incubated for 48 hrs by sulforhodamine B assay relative to control; details: read-out: Activity
COLO 205 = assay: Growth inhibition of human COLO 205 cells assessed as cell growth at 1 uM incubated for 48 hrs by sulforhodamine B assay relative to control; details: read-out: Activity; summary of the method: as §1
HOP-62 = assay: Growth inhibition of human HOP-62 cells assessed as cell growth at 1 uM incubated for 48 hrs by sulforhodamine B assay relative to control; details: read-out: Activity
NCI-H522 = assay: Growth inhibition of human NCI-H522 cells incubated for 48 hrs by sulforhodamine B assay; summary of the method: as §2
DU-145 = assay: Growth inhibition of human DU-145 cells assessed as cell growth at 0.01 uM incubated for 48 hrs by sulforhodamine B assay relative to control; details: read-out: Activity; summary of the method: as §1
SK-MEL-28 [11] = assay: Growth inhibition of human SK-MEL-28 cells assessed as cell growth at 100 uM incubated for 48 hrs by sulforhodamine B assay relative to control; details: read-out: Activity
SNB-19 = assay: Growth inhibition of human SNB-19 cells assessed as cell growth at 0.1 uM incubated for 48 hrs by sulforhodamine B assay relative to control; details: read-out: Activity
[12] = read-out: LC50 (the source's name)

With `CCc1ccccc1NC(=O)c1sc2nc3c(cc2c1N)C(=O)CCC3` as the molecule, how does the growth at 0.01 µM (HCT-15 [1]) read?
Its growth at 0.01 µM is 93%.

And the growth at 0.01 µM (A549)?
Its growth at 0.01 µM is 97%.

And the growth at 100 µM (SF-539 [2])?
Its growth at 100 µM is -34%.

What about the GI50 (LOX IMVI) of the same molecule?
The GI50 was 0.645 µM.

And the LC50 (LOX IMVI)?
Its LC50 is > 100 µM.

And the TGI (LOX IMVI)?
Its TGI is > 100 µM.

What about the growth at 100 µM (MDA-MB-231) of the same molecule?
Its growth at 100 µM is 4%.

What about the growth at 0.01 µM (786-0 [3]) of the same molecule?
The growth at 0.01 µM was 90%.

And the GI50 (786-0 [4])?
Its GI50 is 0.578 µM.

And the TGI (786-0 [4])?
Its TGI is ≥ 100 µM.

What about the CC50 (786-0 [4]; [12]) of the same molecule?
The CC50 was > 100 µM.

And the growth at 1 µM (IGROV-1 [5])?
Its growth at 1 µM is 62%.

And the growth at 0.1 µM (786-0 [6])?
The growth at 0.1 µM was 89%.

And the growth at 0.01 µM (M14)?
The growth at 0.01 µM was 90%.

What about the growth at 1 µM (SNB-75) of the same molecule?
Its growth at 1 µM is -8%.

What about the GI50 (NCI-H226) of the same molecule?
The GI50 was 20.1 µM.

What about the TGI (NCI-H226) of the same molecule?
Its TGI is > 100 µM.

And the CC50 (NCI-H226; [12])?
The CC50 was > 100 µM.

And the GI50 (IGROV-1 [7])?
The GI50 was 13.7 µM.

What about the LC50 (IGROV-1 [7]) of the same molecule?
Its LC50 is > 100 µM.

And the TGI (IGROV-1 [7])?
Its TGI is > 100 µM.

And the growth at 0.01 µM (A498)?
Its growth at 0.01 µM is 80%.

What about the growth at 0.01 µM (OVCAR-3) of the same molecule?
Its growth at 0.01 µM is 107%.

And the GI50 (CCRF-CEM)?
The GI50 was 0.328 µM.

What about the LC50 (CCRF-CEM) of the same molecule?
Its LC50 is > 100 µM.

And the TGI (CCRF-CEM)?
Its TGI is > 100 µM.

What about the GI50 (HCT-116) of the same molecule?
The GI50 was 0.483 µM.

What about the LC50 (concentration killing 50% of cells) (HCT-116) of the same molecule?
The LC50 (concentration killing 50% of cells) was > 100 µM.

And the TGI (HCT-116)?
The TGI was > 100 µM.

What about the growth at 100 µM (UACC-257) of the same molecule?
The growth at 100 µM was 25%.

What about the growth at 1 µM (SK-MEL-28 [8]) of the same molecule?
The growth at 1 µM was 49%.

What about the growth at 0.01 µM (OVCAR-8) of the same molecule?
The growth at 0.01 µM was 98%.

What about the GI50 (HCT-15 [9]) of the same molecule?
Its GI50 is 0.349 µM.

And the LC50 (HCT-15 [9])?
Its LC50 is > 100 µM.

And the TGI (HCT-15 [9])?
Its TGI is > 100 µM.

And the GI50 (U-251)?
The GI50 was 0.499 µM.

What about the LC50 (concentration killing 50% of cells) (U-251) of the same molecule?
The LC50 (concentration killing 50% of cells) was > 100 µM.

What about the TGI (U-251) of the same molecule?
Its TGI is 29.1 µM.

What about the growth at 0.1 µM (SR) of the same molecule?
Its growth at 0.1 µM is 96%.

What about the growth at 100 µM (NCI-H460) of the same molecule?
Its growth at 100 µM is 3%.

And the growth at 100 µM (SK-OV-3)?
The growth at 100 µM was -4%.

What about the growth at 0.1 µM (SF-539 [10]) of the same molecule?
Its growth at 0.1 µM is 93%.

What about the growth at 1 µM (T47D) of the same molecule?
The growth at 1 µM was 20%.

What about the growth at 1 µM (COLO 205) of the same molecule?
The growth at 1 µM was -34%.

What about the growth at 1 µM (HOP-62) of the same molecule?
The growth at 1 µM was 33%.

And the GI50 (NCI-H522)?
Its GI50 is 0.502 µM.

What about the LC50 (NCI-H522) of the same molecule?
Its LC50 is > 100 µM.

What about the TGI (NCI-H522) of the same molecule?
Its TGI is > 100 µM.

And the growth at 0.01 µM (DU-145)?
The growth at 0.01 µM was 105%.

And the growth at 100 µM (SK-MEL-28 [11])?
Its growth at 100 µM is 11%.

What about the growth at 0.1 µM (SNB-19) of the same molecule?
The growth at 0.1 µM was 88%.
